Bioassay records as filed in PubChem BioAssay.
SENP8 block-1 – inhibitors of human SENP8 protease; 360,000 tested, 0.64% active; Q96LD8; inhibition, % at 20 µM; recombinant SENP8, Nedd8 substrate fluorescence; in the data active = inhibition mostly above about 40%, no sharp cut-off; inactive = mostly below about 27%
SENP6 inh – SENP6 protease inhibition; Q9GZR1; AID 2599; 330,000 tested, 1.8% active; Recombinant SENP6 catalytic domain, aminoluciferin luminescence; inhibition, % at 10 µM;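 active = inhibition above about 50% at the single tested dose, limit read from the data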
SENP1 FRET inh – SENP1 (human) catalytic domain inhibition; Q9P0U3; recombinant SENP1 catalytic domain, CyPet-SUMO1-YPet FRET cleavage; inhibition, % at 10 µM; 360,000 tested, 0.21% active; AID 624204;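 active = inhibition at least 30% at 10 µM, raw YFP signal under a set limit, fluorescence ratio 0.5 to 1.5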
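material = recombinant human SENP1 catalytic domain, His6-tagged | quantity = 20 pM enzyme | reagent = 25 nM SUMO1 FRET substrate | compound dosing = 10 µM single point, 0.5% DMSO | timing = 50 min enzyme reaction, room temperature, light-protected | detection = FRET, CFP and YFP emission | control set = no-enzyme low, enzyme-DMSO high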
SENP8 block-2 – inhibitors of human SENP8 protease. purified SENP8, Z-RLRGG-aminoluciferin cleavage, luminescence. 330,000 tested, 1.2% active. Q96LD8. inhibition, % at 10 µM; in the data active = inhibition above about 50%
SENP7 block – inhibitors of human SENP7 protease | AID 434973 | Q9BQF6 | recombinant SENP7, Z-RLRGG-aminoluciferin luminescence, 40 min | inhibition, % at 5 µM | 330,000 tested, 1.5% active;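 active = inhibition above about 50% at the single test dose, limit read from the data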
Target sequence (Q9BQF6 706-1050 limits assumed): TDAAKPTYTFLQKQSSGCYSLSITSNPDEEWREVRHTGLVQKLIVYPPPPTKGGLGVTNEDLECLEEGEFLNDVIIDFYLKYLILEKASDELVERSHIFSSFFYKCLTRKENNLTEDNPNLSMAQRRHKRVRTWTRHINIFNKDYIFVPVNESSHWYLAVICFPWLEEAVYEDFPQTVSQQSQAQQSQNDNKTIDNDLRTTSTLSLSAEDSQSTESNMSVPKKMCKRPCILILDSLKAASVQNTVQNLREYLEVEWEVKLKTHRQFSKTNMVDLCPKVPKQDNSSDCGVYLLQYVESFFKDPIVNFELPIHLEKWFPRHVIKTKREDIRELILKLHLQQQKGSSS
Platelet DG rel – platelet dense granule release activity; human platelet-rich plasma, SFLLRN dense granule ATP release, luminescence; inhibition, %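 (compounds screened at 7.5 µM in platelet-rich plasma)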; 300,000 tested, 0.22% active;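 active = mean replicate score, as percent of positive control, at or above 50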
SENP8 conf – confirmation of human SENP8 protease inhibitors | shares compounds with SENP7 block | Recombinant SENP8, Z-RLRGG-aminoluciferin luminescence, 60 min | inhibition, % at 12.5 µM | 6,200 tested, 40% active;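 active = mean inhibition across replicates above about 50%, limit read from the data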
SENP6 conf – confirmation of human SENP6 protease inhibitors | recombinant SENP6, Z-RLRGG-aminoluciferin luminescence | 6,200 tested, 58% active | inhibition, % at 12.5 µM | shares compounds with SENP7 block
SENP7 confirm – confirmation of human SENP7 protease inhibitors. recombinant SENP7, Z-RLRGG-aminoluciferin luminescence, 40 min. 6,200 tested, 69% active. inhibition, % at 12.5 µM. shares compounds with SENP7 block. AID 488917
Casp3 SENP sel – inhibits human caspase-3 in SENP selectivity test | shares compounds with SENP7 block | purified caspase-3, Z-DEVD-aminoluciferin luminescence, 60 min | inhibition, % at 12.5 µM | 6,200 tested, 60% active;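 active = mean inhibition above about 50%, limit read from the data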
Target sequence (P42574 28-227 limits assumed): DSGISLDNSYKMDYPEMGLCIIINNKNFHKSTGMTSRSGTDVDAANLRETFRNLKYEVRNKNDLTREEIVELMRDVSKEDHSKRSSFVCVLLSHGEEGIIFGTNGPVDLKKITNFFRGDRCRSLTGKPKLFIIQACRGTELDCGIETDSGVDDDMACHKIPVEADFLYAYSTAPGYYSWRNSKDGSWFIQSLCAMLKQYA
Luc interf – interferes with luciferase luminescence in SENP counter-screen. shares compounds with SENP7 block. Pre-incubated SENP8/Z-RLRGG-aminoluciferin, luciferase luminescence interference. inhibition, % at 12.5 µM. 6,200 tested, 39% active. AID 488919;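 active = mean inhibition above about 50% when retested at one dose, limit read from the data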
Numbers stand for hits; . = inactive; / = no result shown. Compounds with a hit are over-represented: about 2.6% of the library has one in this group of screens.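 The calls were made as follows, unless noted: active = mean inhibition above about 50% in the one-dose retest (limit read from the data); inactive = the rest.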

SMILES	SENP8 block-1	SENP6 inh	SENP1 FRET inh	SENP8 block-2	SENP7 block	Platelet DG rel	SENP8 conf	SENP6 conf	SENP7 confirm	Casp3 SENP sel	Luc interf
O=c1oc(=S)oc2c1[C@H](c1ccc(Cl)cc1)O[C@H](C1CC1)C2	.	/	.	/	/	/	/	/	/	/	/
CC(C)c1ccc(COc2ccc(C(=O)N3CCOCC3)cc2)cc1	.	.	.	.	.	.	/	/	/	/	/
CC(=O)Nc1ccc(/C=C/c2nc3ccccc3[nH]c2=O)cc1	.	.	.	.	.	.	/	/	/	/	/
Cc1c(C(=O)Nc2nnc(C(F)(F)F)s2)oc2ccccc12	.	.	.	.	62.3	.	52.7	53.9	59.6	58.9	.
CCc1ccc(NC(=O)Cn2c3[n+](c4c(F)c(F)ccc42)CCCCC3)cc1	.	.	.	.	.	.	/	/	/	/	/
Cn1c(NCCN2CCCC2)nc2cc(-c3ccsc3)sc2c1=O	.	/	.	/	/	/	/	/	/	/	/
CCN(C(=O)COC(=O)c1cccnc1Nc1ccccc1F)C1CCS(=O)(=O)C1 (stereo not drawn)	.	91	.	83	96	.	91	91	99	94	90
COc1ccc(-c2cc3ccccc3[nH]2)cc1	.	52.8	.	.	61.4	.	.	.	66.2	.	.
O=C(Nc1ccc(Cl)c(Cl)c1)Nc1ccccc1C(=O)O	.	100	.	98	101	.	.	101	104	100	100
Clc1c(-c2ccccc2)nc2ccccn12	.	64.7	.	55.4	54.5	.	.	.	79.7	65.8	.
Cc1ccc(/C(N)=N/OC(=O)c2ccc(Cl)cc2Cl)cc1	.	79	.	.	64	.	.	50	84	.	59
Cc1nc(NC(=O)c2csc3ccccc23)sc1C	.	69	.	50	77	.	.	73	95	51	.
O=C(Nc1nc2cc3c(cc2s1)OCCO3)c1cccs1	.	96	.	94	98	.	/	/	/	/	/
Cc1cccc(C)c1NC(=O)CN(C)C(=O)C(c1ccccc1)c1ccccc1	.	.	.	.	91	.	.	.	.	.	.
Cc1cccc(C(=O)Nc2sc3c(c2C(=O)O)CCC3)c1	.	99	.	96	87	.	96	96	100	95	94
Cc1cc(C)c(NC(=O)CNC(=O)CN(C)Cc2ccc(Br)s2)c(C)c1	.	.	.	.	.	/	/	/	/	/	/
NC(=S)Nc1cccc(Cl)c1	.	.	.	.	.	.	/	/	/	/	/
CC(=O)N(C)c1ccc(NC(=O)Nc2ccccc2C)cc1	.	63	.	.	58	.	.	.	79	83	63
CCOC(=O)c1c2c3c(cccc3[nH]c1=O)C(=O)c1ccccc1-2	.	.	.	.	.	.	/	/	/	/	/
COc1cccc2cc(C(=O)c3ccccc3)oc12	.	72.9	.	60.6	62.0	.	.	59.5	84.3	60.7	64.0
Nn1nnc2ccccc21	.	.	.	.	.	.	/	/	/	/	/
Cc1nc(N2CCN(c3ccccn3)CC2)c2c(C)c(C(=O)N3CCN(c4ccccc4F)CC3)sc2n1	.	/	.	/	/	.	/	/	/	/	/
COc1ncccc1-c1nnn(-c2ccccc2)n1	.	84	.	81	87	.	85	88	98	91	84
CCN(CC)S(=O)(=O)c1ccc(N=Nc2c(C)[nH]n(C(N)=S)c2=O)cc1	.	54	.	.	.	.	.	.	72	56	.
Cn1ccsc1=NC(=O)c1ccc(OC(F)(F)F)cc1	.	63.2	.	51.2	60.9	.	55.8	58.5	88.2	62.0	66.0
SMILES	SENP8 block-1	SENP6 inh	SENP1 FRET inh	SENP8 block-2	SENP7 block	Platelet DG rel	SENP8 conf	SENP6 conf	SENP7 confirm	Casp3 SENP sel	Luc interf
CCC(C)c1ccc(OCc2ccc(C(=O)O)o2)cc1 (stereo not drawn)	.	95.5	.	94.2	79.8	.	.	98.3	102.3	.	97.5
Cc1ccc(-c2csc3ncn(CC(=O)NCC(c4ccco4)N4CCCC4)c(=O)c23)cc1 (stereo not drawn)	.	.	.	.	.	/	/	/	/	/	/
Cc1ccc2c(c1)COc1c3ccc(C(=O)N4CCOCC4)cc3nn1-2	.	71	.	.	69	.	72	69	90	88	76
COc1ccccc1C(=O)NCC(=O)OC(C)C(=O)NC1CCCCC1C (stereo not drawn)	.	.	.	.	.	/	/	/	/	/	/
Cc1cccn2cc(-c3ccc(Cl)cc3)nc12	.	95	.	89	91	.	95	96	101	92	54
O=C(NCCc1cn[nH]c1)c1ccc2oc(CCc3ccccc3)nc2c1	.	/	.	/	/	/	/	/	/	/	/
Cc1cc(C(=O)Nc2ccc(N3CCCC3)c(Cl)c2)ccc1[N+](=O)[O-]	.	60	.	.	52	.	.	.	65	.	.
O=C1NC(=O)/C(=C/c2ccc(-c3cccc([N+](=O)[O-])c3)o2)S1	.	86	.	66	55	.	78	60	.	.	.
COc1ccccc1/C=C/C(=O)Nc1cccnc1	.	.	.	.	.	.	/	/	/	/	/
CN1/C(=C\C(=O)c2cccs2)Sc2ccccc21	.	85.7	.	81.7	.	.	90.6	89.9	100.1	92.1	91.7
COc1ccc2c(c1OC)C(=O)N1c3ccccc3SC21 (stereo not drawn)	.	50	.	.	.	.	.	.	78	58	.
CCOC(=O)CSc1nc2ccc(C)cc2cc1C#N	.	.	.	.	.	.	/	/	/	/	/
O=C(c1ccccc1)c1ccc(Cn2cc(-c3ccccc3)nn2)cc1	.	61.3	.	57.8	51.7	.	51.5	64.9	83.0	.	.
CCOc1ccc(NC(=S)Nc2ccc(OCC)cc2)cc1	.	.	.	.	.	.	/	/	/	/	/
CCOC(=O)c1cc2ccc3ccccc3c2s1	.	57.9	.	.	.	.	.	.	53.7	.	.
CCc1nc2ccc(C(=O)Nc3cccc(OC)c3)cn2c1N(CC)Cc1cccc(Br)c1	.	/	.	/	/	/	/	/	/	/	/
CCC(=O)c1cc(F)c(N2CCN(S(=O)(=O)c3ccccc3)CC2)cc1C	.	.	.	.	52	.	.	.	.	.	.
Fc1ccccc1SCc1nnc(-c2ccccc2Br)o1	.	.	.	53	.	.	66	67	86	.	.
CCc1ccc(NC(=O)c2cnn(-c3ccccc3)c2C2CCNCC2)cc1	.	.	.	.	.	.	/	/	/	/	/
